Assay results as given in ChEMBL document CHEMBL1671864, “First assessment in humans of the safety, tolerability, pharmacokinetics, and ex vivo pharmacodynamic antimalarial activity of the new artemisinin derivative artemisone” (Antimicrob Agents Chemother, 2008).

Assays:
[1] = tested on: Homo sapiens; test: Toxicity in healthy human assessed as occurrence of adverse event at 80 mg, po administered daily for 3 days as four 20-mg immediate-release tablets during 10 hrs overnight fasting state; type: organism-based; settings: in vivo
In short: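 3-day daily oral tablet dosing in healthy Caucasian men (8 active, 4 placebo per dose). Adverse events were collected by open questioning and spontaneous report. Severity was graded mild (daily activities unaffected), moderate (some interference) or severe (activities not completed).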

[2] = AUC in healthy human plasma at 10 mg, po administered as single ascending doses as solution during 10 hrs overnight fasting state; type: ADME, organism-based; set-up: dose 10 mg, time < 10 hr, route oral
In short: (§1)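 Single ascending oral doses in healthy Caucasian men, given fasted (10-h overnight) with 240 ml water: 10, 20, 30 or 40 mg as oral solution, or 80 mg as IR tablets. Parent plasma levels by LC/MS-MS over 0.25–14 h. Noncompartmental analysis: kel by terminal-phase least-squares regression, AUC extrapolated to infinity, CL/F = dose/AUC, V/F = CL/F÷kel.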

[3] = Tmax in healthy human plasma at 10 mg, po administered as single ascending doses as solution during 10 hrs overnight fasting state; type: ADME, organism-based
In short: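 Healthy Caucasian male volunteers, randomized within each dose group against placebo, given a single oral solution with 240 ml water after a 10-h overnight fast. Plasma sampled predose and at 0.25–14 h, quantified by LC/MS-MS (MRM, deuterated internal standard). Tmax read directly from individual noncompartmental concentration–time data.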

[4] = Apparent oral clearance in healthy human at 10 mg, po administered as single ascending doses as solution during 10 hrs overnight fasting state; type: ADME, organism-based; settings: in vivo; in short: as §1
[5] = Half life in healthy human plasma at 20 mg, po administered as single ascending doses as solution during 10 hrs overnight fasting state; type: ADME, organism-based
In short: (§2)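 Healthy Caucasian male volunteers, single oral dose with 240 ml water after a 10-h overnight fast. Heparinised venous blood was drawn predose and at 0.25–14 h. Plasma was stored frozen. Parent drug and metabolites M1–M3 were measured by LC/MS-MS (MRM, deuterated internal standard). Noncompartmental analysis gave Cmax observed, t1/2 = 0.693/kel (terminal regression) and MRT = AUMC/AUC. Values are geometric means.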

[6] = Apparent volume of distribution with respect to the bioavailability in healthy human at 20 mg, po administered as single ascending doses as solution during 10 hrs overnight fasting state; type: ADME, organism-based; settings: in vivo, read-out: Vc/F; in short: as §1
[7] = Half life in healthy human plasma at 30 mg, po administered as single ascending doses as solution during 10 hrs overnight fasting state; type: ADME, organism-based; in short: as §2
[8] = Mean residence time in healthy human at 30 mg, po administered as single ascending doses as solution during 10 hrs overnight fasting state; type: ADME, organism-based; settings: in vivo; in short: as §2
[9] = Apparent oral clearance in healthy human at 30 mg, po administered as single ascending doses as solution during 10 hrs overnight fasting state; type: ADME, organism-based; settings: in vivo; in short: as §1
[10] = (§3) Apparent oral clearance in healthy human at 80 mg, po administered as four 20 mg immediate release tablets daily for 3 days during 10 hrs overnight fasting state measured after 3 day; type: ADME, organism-based; settings: in vivo
In short: (§4)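 Healthy Caucasian males took 40 mg (2×20-mg IR tablets) or 80 mg (4 tablets) orally daily for 3 days after a 10-h fast. Plasma parent drug was measured by LC/MS-MS from predose to 14 h after the first and third doses. Noncompartmental analysis: AUC by log-linear trapezoid extrapolated via kel, CL/F = dose/AUC, V/F = CL/F÷kel, geometric means.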

[11] = Cmax in healthy human plasma at 80 mg, po administered as single immediate release tablets during 10 hrs overnight fasting state; type: ADME, organism-based; set-up: dose 80 mg, route oral; in short: as §2
[12] = Tmax in healthy human plasma at 80 mg, po administered as single immediate release tablets during 10 hrs overnight fasting state; type: ADME, organism-based
In short: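 Healthy Caucasian male volunteers (n=6 active, 2 placebo, randomized), single 80 mg dose as four 20-mg tablets with 240 ml water after 10-h fast. Venous lithium-heparin plasma sampled predose and 0.25–14 h; analysed by LC/MS-MS (MRM, deuterated internal standard). Noncompartmental analysis; Tmax observed directly; MRT = AUMC/AUC with extrapolation to infinity via kel.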

[13] = Half life in healthy human plasma at 40 mg, po administered as two 20 mg immediate release tablets daily for 3 days during 10 hrs overnight fasting state measured after 1 day; type: ADME, organism-based
In short: (§5)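 Healthy Caucasian males took tablets once daily for 3 days with 240 ml water after a 10-h fast. Heparinised blood was drawn predose and at 0.25–14 h after the first and last doses. Plasma parent drug and metabolites M1–M3 were measured by LC/MS-MS (MRM, deuterated internal standard). Noncompartmental analysis gave Cmax observed, t1/2 = 0.693/kel and MRT = AUMC/AUC. Values are geometric means.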

[14] = Mean residence time in healthy human at 40 mg, po administered as two 20 mg immediate release tablets daily for 3 days during 10 hrs overnight fasting state measured after 1 day; type: ADME, organism-based; settings: in vivo; in short: as §5
[15] = Mean residence time in healthy human at 40 mg, po administered as two 20 mg immediate release tablets daily for 3 days during 10 hrs overnight fasting state measured after 3 day; type: ADME, organism-based; settings: in vivo; in short: as §5
[16] = Apparent oral clearance in healthy human at 40 mg, po administered as two 20 mg immediate release tablets daily for 3 days during 10 hrs overnight fasting state measured after 3 day; type: ADME, organism-based; settings: in vivo; in short: as §4
[17] = Apparent volume of distribution with respect to the bioavailability in healthy human at 40 mg, po administered as two 20 mg immediate release tablets daily for 3 days during 10 hrs overnight fasting state measured after 3 day; type: ADME, organism-based; settings: in vivo, read-out: Vc/F; in short: as §4
[18] = tested on: Plasma; test: Ratio of Cmax in healthy human plasma at 40 mg, po administered as two 20 mg immediate release tablets daily for 3 days during 10 hrs overnight fasting state measured after 1 day to Cmax in healthy human plasma at 40 mg, po administered as two 20 mg immediate release tablets daily for 3 days during 10 hrs overnight fasting state measured after 3 day; type: ADME, organism-based; settings: in vivo
In short: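 Healthy Caucasian men took tablets daily for 3 days with 240 ml water after 10-h fast. Plasma sampled 0.25–14 h after first and last doses, artemisone measured by LC/MS-MS. Accumulation ratio is Cmax or AUC0-∞ after last dose divided by that after first dose. Noncompartmental analysis, geometric means with 95% CI.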

[19] = Cmax in healthy human plasma at 80 mg, po administered as four 20 mg immediate release tablets daily for 3 days during 10 hrs overnight fasting state measured after 3 day; type: ADME, organism-based; set-up: dose 80 mg, route oral; in short: as §5
[20] = Tmax in healthy human plasma at 80 mg, po administered as four 20 mg immediate release tablets daily for 3 days during 10 hrs overnight fasting state measured after 1 day; type: ADME, organism-based
In short: (§6)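 Healthy Caucasian men (8 active, 4 placebo per dose) dosed with tablets daily for 3 days after 10-h fast. Lithium-heparin plasma sampled predose and 0.25–14 h after day-1 and day-3 doses, stored frozen. Parent and M1–M3 quantified by LC/MS-MS in positive-ion MRM. Tmax taken directly from observed individual data.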

[21] = Tmax in healthy human plasma at 80 mg, po administered as four 20 mg immediate release tablets daily for 3 days during 10 hrs overnight fasting state measured after 3 day; type: ADME, organism-based; in short: as §6
[22] = Mean residence time in healthy human at 80 mg, po administered as four 20 mg immediate release tablets daily for 3 days during 10 hrs overnight fasting state measured after 3 day; type: ADME, organism-based; settings: in vivo; in short: as §5
[23] = Apparent oral clearance in healthy human at 80 mg, po administered as four 20 mg immediate release tablets daily for 3 days during 10 hrs overnight fasting state measured after 1 day; type: ADME, organism-based; settings: in vivo; in short: as §4
[24] = as §3; type: ADME, organism-based; settings: in vivo; in short: as §4; remark: listed apart in the source
[25] = Apparent volume of distribution with respect to the bioavailability in healthy human at 80 mg, po administered as four 20 mg immediate release tablets daily for 3 days during 10 hrs overnight fasting state measured after 3 day; type: ADME, organism-based; settings: in vivo, read-out: Vc/F; in short: as §4

## C[C@H]1[C@H](N2CCS(=O)(=O)CC2)O[C@@H]2O[C@@]3(C)CC[C@H]4[C@H](C)CC[C@@H]1[C@@]24OO3 [ARTEMIFONE]
[1]
  Activity: Non-toxic
[2]
  AUC at 10 h: 29.5 ng·h/mL
[3]
  Tmax: 0.25 h
[4]
  CL/F: 5640 mL/min
[5]
  half-life: 3.48 h
[6]
  Vd/F: 19.1 L/kg
[7]
  half-life: 3.14 h
[8]
  MRT: 2.29 h
[9]
  CL/F: 6960 mL/min
[10]
  CL/F: 3950 mL/min
[11]
  Cmax: 140 ng/mL
[12]
  Tmax: 0.875 h
[13]
  half-life: 3.36 h
[14]
  MRT: 2.91 h
[15]
  MRT: 3.74 h
[16]
  CL/F: 3500 mL/min
[17]
  Vd/F: 16.1 L/kg
[18]
  Ratio: 98.5%
[19]
  Cmax: 130 ng/mL
[20]
  Tmax: 1.5 h
[21]
  Tmax: 1.5 h
[22]
  MRT: 3.53 h
[23]
  CL/F: 3880 mL/min
[24]
  CL/F: 3950 mL/min
[25]
  Vd/F: 13.7 L/kg
